Test results: ChEMBL document CHEMBL1141663, “Synthesis and antibacterial activity of bis-[2-hydroxy-3-(1,7,8,9,10-pentamethyl-3,5-dioxo-4-aza-tricyclo[5.2.1.0(2,6)]dec-8-en-4-yloxy)-propyl]-dimethyl-ammonium chloride” (2008)
Active and inactive are the calls of the source. The rule behind the calls is not given here.

Key:
Staphylococcus aureus [1] = experiment: Antibacterial activity against Staphylococcus aureus ATCC 25923 at 100 ug/disk after 24 to 48 hrs by disc-diffusion method; assay type: functional; conditions: read-out: IZ
Staphylococcus aureus [2] = experiment: Antibacterial activity against Staphylococcus aureus NCTC 4163 at 100 ug/disk after 24 to 48 hrs by disc-diffusion method; assay type: functional; conditions: read-out: IZ
Staphylococcus aureus [3] = experiment: Antibacterial activity against Staphylococcus aureus ATCC 29213 at 100 ug/disk after 24 to 48 hrs by disc-diffusion method; assay type: functional; conditions: read-out: IZ
Staphylococcus aureus [4] = experiment: Antibacterial activity against Staphylococcus aureus ATCC 6538P at 100 ug/disk after 24 to 48 hrs by disc-diffusion method; assay type: functional; conditions: read-out: IZ
Bacillus subtilis = experiment: Antibacterial activity against Bacillus subtilis ATCC 6633 at 100 ug/disk […] by disc-diffusion method; assay type: functional; conditions: read-out: IZ
Enterococcus hirae = experiment: Antibacterial activity against Enterococcus hirae ATCC 10541 at 100 ug/disk […] by disc-diffusion method; assay type: functional; conditions: read-out: IZ
Escherichia coli [5] = experiment: Antibacterial activity against Escherichia coli ATCC 25922 at 100 ug/disk […] by disc-diffusion method; assay type: functional, organism-based
Escherichia coli [6] = experiment: Antibacterial activity against Escherichia coli ATCC 10538 at 100 ug/disk […] by disc-diffusion method; assay type: functional, organism-based
Pseudomonas aeruginosa [7] = experiment: Antibacterial activity against Pseudomonas aeruginosa NCTC 6749 at 100 ug/disk […] by disc-diffusion method; assay type: functional, organism-based
Pseudomonas aeruginosa [8] = experiment: Antibacterial activity against Pseudomonas aeruginosa ATCC 15442 at 100 ug/disk […] by disc-diffusion method; assay type: functional, organism-based
[9] = test system: Bordetella bronchiseptica; experiment: Antibacterial activity against Bordetella bronchiseptica ATCC 4617 at 100 ug/disk […] by disc-diffusion method; assay type: functional; conditions: read-out: IZ
Candida albicans = experiment: Antimicrobial activity against Candida albicans ATCC 10231 at 100 ug/disk after 24 to 48 hrs by disc-diffusion method; assay type: functional, organism-based
How it was run: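 Antifungal disc diffusion on YNB agar under CLSI guidelines. Sterile 10 mm filter-paper discs were loaded from aqueous solution with 100 or 400 µg of compound per disc. Plates were read after 24–48 h incubation at 30 °C.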

Staphylococcus aureus [10] = experiment: Antibacterial activity against Staphylococcus aureus ATCC 25923 at 400 ug/disk after 24 to 48 hrs by disc-diffusion method; assay type: functional; conditions: read-out: IZ
Staphylococcus aureus [11] = experiment: Antibacterial activity against Staphylococcus aureus NCTC 4163 at 400 ug/disk after 24 to 48 hrs by disc-diffusion method; assay type: functional; conditions: read-out: IZ
Staphylococcus aureus [12] = experiment: Antibacterial activity against Staphylococcus aureus ATCC 25923 after 18 hrs; assay type: functional; conditions: ATCC 25923, 18 h
How it was run: (§1)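 Agar-dilution MIC on Mueller–Hinton II agar per CLSI guidelines. Aqueous test solutions were added to liquid agar to give two dilution series across 6.25–400 µg/mL. Solidified plates were spot-inoculated with 2 µL aliquots to a final inoculum of 10^4 […]. […] Strains were standard S. aureus strains or hospital patient isolates typed MSSA/MRSA.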

Staphylococcus aureus [13] = experiment: Antibacterial activity against Staphylococcus aureus NCTC 4163 after 18 hrs; assay type: functional; conditions: NCTC 4163, 18 h; how it was run: as §1
Staphylococcus aureus [14] = experiment: Antibacterial activity against Staphylococcus aureus ATCC 29213 after 18 hrs; assay type: functional; conditions: ATCC 29213, 18 h; how it was run: as §1
Staphylococcus aureus [15] = experiment: Antibacterial activity against Staphylococcus aureus ATCC 6538P after 18 hrs; assay type: functional; how it was run: as §1
Staphylococcus aureus [16] = experiment: Antibacterial activity against methicillin-susceptible Staphylococcus aureus 2/04 isolates after 18 hrs; assay type: functional; how it was run: as §1
Staphylococcus aureus [17] = experiment: Antibacterial activity against methicillin-susceptible Staphylococcus aureus 3/04 isolates after 18 hrs; assay type: functional; how it was run: as §1
Staphylococcus aureus [18] = experiment: Antibacterial activity against methicillin-susceptible Staphylococcus aureus 4/04 isolates after 18 hrs; assay type: functional; how it was run: as §1
Staphylococcus aureus [19] = experiment: Antibacterial activity against methicillin-susceptible Staphylococcus aureus 6/04 isolates after 18 hrs; assay type: functional; how it was run: as §1
Staphylococcus aureus [20] = experiment: Antibacterial activity against methicillin-susceptible Staphylococcus aureus 7/04 isolates after 18 hrs; assay type: functional; how it was run: as §1
Staphylococcus aureus [21] = experiment: Antibacterial activity against methicillin-susceptible Staphylococcus aureus 14/04 isolates after 18 hrs; assay type: functional; how it was run: as §1
Staphylococcus aureus [22] = experiment: Antibacterial activity against methicillin-susceptible Staphylococcus aureus 28/04 isolates after 18 hrs; assay type: functional; how it was run: as §1
Staphylococcus aureus [23] = experiment: Antibacterial activity against methicillin-susceptible Staphylococcus aureus 36/05 isolates after 18 hrs; assay type: functional; how it was run: as §1
Staphylococcus aureus [24] = experiment: Antibacterial activity against methicillin-susceptible Staphylococcus aureus 38/05 isolates after 18 hrs; assay type: functional; how it was run: as §1
Staphylococcus aureus [25] = experiment: Antibacterial activity against methicillin-susceptible Staphylococcus aureus 40/05 isolates after 18 hrs; assay type: functional; how it was run: as §1
Staphylococcus aureus [26] = experiment: Antibacterial activity against methicillin-susceptible Staphylococcus aureus 42/05 isolates after 18 hrs; assay type: functional; how it was run: as §1
Staphylococcus aureus [27] = experiment: Antibacterial activity against methicillin-susceptible Staphylococcus aureus 49/05 isolates after 18 hrs; assay type: functional; how it was run: as §1
Staphylococcus aureus [28] = experiment: Antibacterial activity against methicillin-susceptible Staphylococcus aureus 60/05 isolates after 18 hrs; assay type: functional; how it was run: as §1
Staphylococcus aureus [29] = experiment: Antibacterial activity against methicillin-susceptible Staphylococcus aureus 65/05 isolates after 18 hrs; assay type: functional; how it was run: as §1
Staphylococcus aureus [30] = experiment: Antibacterial activity against methicillin-susceptible Staphylococcus aureus 69/05 isolates after 18 hrs; assay type: functional; how it was run: as §1

`CC1=C(C)C2(C)C3C(=O)N(OCC(O)C[N+](C)(C)CC(O)CON4C(=O)C5C(C4=O)C4(C)C(C)=C(C)C5(C)C4C)C(=O)C3C1(C)C2C.[Cl-]` (stereo not drawn) showed a zone of inhibition at 100 µg/disc (Staphylococcus aureus [1]) of 16 mm, a zone of inhibition at 100 µg/disc (Staphylococcus aureus [2]) of 17 mm and a zone of inhibition at 100 µg/disc (Staphylococcus aureus [3]) of 14 mm. For the same compound, the zone of inhibition at 100 µg/disc (Staphylococcus aureus [4]) was 17 mm, the zone of inhibition at 100 µg/disc (Bacillus subtilis) was 25 mm and the zone of inhibition at 100 µg/disc (Enterococcus hirae) was 14 mm. The Activity (Escherichia coli [5]) was “inactive”, the Activity (Escherichia coli [6]) was “inactive” and the Activity (Pseudomonas aeruginosa [7]) was “inactive”. For the same compound, the Activity (Pseudomonas aeruginosa [8]) was “inactive”, the zone of inhibition at 100 µg/disc [9] was 13 mm and the Activity (Candida albicans) was “inactive”. It also gave a zone of inhibition at 400 µg/disc (Staphylococcus aureus [10]) of 20 mm, a zone of inhibition at 400 µg/disc (Staphylococcus aureus [11]) of 24 mm and an MIC (Staphylococcus aureus [12]) of 50 µg/mL. It also gave an MIC (Staphylococcus aureus [13]) of 50 µg/mL, an MIC (Staphylococcus aureus [14]) of 50 µg/mL and an MIC (Staphylococcus aureus [15]) of 50 µg/mL. It also gave an MIC (Staphylococcus aureus [16]) of 25 µg/mL, an MIC (Staphylococcus aureus [17]) of 25 µg/mL and an MIC (Staphylococcus aureus [18]) of 25 µg/mL. The MIC (Staphylococcus aureus [19]) was 25 µg/mL, the MIC (Staphylococcus aureus [20]) was 25 µg/mL and the MIC (Staphylococcus aureus [21]) was 25 µg/mL. The MIC (Staphylococcus aureus [22]) was 50 µg/mL, the MIC (Staphylococcus aureus [23]) was 50 µg/mL and the MIC (Staphylococcus aureus [24]) was 50 µg/mL. It also gave an MIC (Staphylococcus aureus [25]) of 50 µg/mL, an MIC (Staphylococcus aureus [26]) of 25 µg/mL and an MIC (Staphylococcus aureus [27]) of 25 µg/mL. The MIC (Staphylococcus aureus [28]) was 25 µg/mL, the MIC (Staphylococcus aureus [29]) was 25 µg/mL and the MIC (Staphylococcus aureus [30]) was 25 µg/mL.
